Experimental data from ChEMBL document CHEMBL1177700, “Discovery of bishomo(hetero)arylpiperazines as novel multifunctional ligands targeting dopamine D(3) and serotonin 5-HT(1A) and 5-HT(2A) receptors” (J Med Chem, 2010).
Calls of active or inactive are those of the source. The rule behind the calls is not given here.

Assays:
[1] = Displacement of [3H]mesulergine from 5HT2C receptor in CRL:(HA) BR albino guinea pig cortex by scintillation spectrometry; set-up: species or system Cavia porcellus
Summary of the method: (§1)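 Radioligand displacement binding gave Ki (nM). Each value is the mean of three determinations, with SD within 10% of the mean.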

[2] = molecular target: 5-hydroxytryptamine receptor 2A (Rattus norvegicus, UniProt P14842); test: Displacement of [3H]ketanserin from 5HT2A receptor in CRL:CD(SD)BR-COBS rat cortex by scintillation spectrometry
[3] = molecular target: T1, 5-hydroxytryptamine receptor 1A (Rattus norvegicus, UniProt P19327); test: Displacement of [3H]8OH-DPAT from 5HT1A receptor in rat CRL:CD(SD)BR-COBS hippocampus by scintillation spectrometry; type: tissue-based; summary of the method: as §1
T1 sequence (P19327 whole entry): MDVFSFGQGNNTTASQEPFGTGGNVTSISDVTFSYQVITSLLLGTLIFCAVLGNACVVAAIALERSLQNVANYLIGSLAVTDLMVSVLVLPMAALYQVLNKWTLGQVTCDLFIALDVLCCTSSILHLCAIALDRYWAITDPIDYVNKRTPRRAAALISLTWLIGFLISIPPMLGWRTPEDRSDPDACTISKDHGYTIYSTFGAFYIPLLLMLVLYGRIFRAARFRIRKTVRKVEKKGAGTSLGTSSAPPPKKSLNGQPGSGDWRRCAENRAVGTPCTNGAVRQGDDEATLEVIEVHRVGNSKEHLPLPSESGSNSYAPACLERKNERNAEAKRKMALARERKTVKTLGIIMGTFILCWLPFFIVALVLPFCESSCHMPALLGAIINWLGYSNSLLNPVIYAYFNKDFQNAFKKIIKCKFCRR

[4] = molecular target: D(2) dopamine receptor (Rattus norvegicus, UniProt P61169); test: Displacement of [3H]spiperone from dopamine D2 receptor in CRL:CD(SD)BR-COBS rat striatum by scintillation spectrometry
[5] = molecular target: D(1A) dopamine receptor (Rattus norvegicus, UniProt P18901); test: Displacement of [3H]SCH23390 from dopamine D1 receptor in CRL:CD(SD)BR-COBS rat striatum by scintillation spectrometry
[6] = AUC (0 to 6 hrs) in NMRI mouse at 3 mg/kg, ip; type: ADME, organism-based; set-up: time < 6 hr, dose 3 mg/kg, route intraperitoneal; conditions: plasma
Summary of the method: (§2)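 Mice received a single 3 mg/kg ip dose, and plasma concentrations were measured over time. […] Cmax, Tmax and T1/2 were taken from the plasma level profiles.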

[7] = tested on: Mus musculus; test: Antipsychotic activity in NMRI mouse assessed as reduction of PCP-induced locomotor activity at 10 mg/kg, ip administered 30 mins prior to testing measured for 60 mins; type: functional, organism-based; set-up: dose 10 mg/kg
[8] = tested on: Mus musculus; test: Antipsychotic activity in NMRI mouse assessed as inhibition of PCP-induced locomotor activity at 3 mg/kg, ip administered 30 mins prior to testing measured for 60 mins; type: functional, organism-based; set-up: dose 3 mg/kg
[9] = Partition coefficient, log P of the compound; type: physicochemical; conditions: octanol/water
[10] = Lipophilicity, log D at pH 7.4; type: physicochemical; conditions: buffer
[11] = Cmax in NMRI mouse at 3 mg/kg, ip; type: ADME, organism-based; set-up: dose 3 mg/kg, route intraperitoneal; conditions: in vivo; summary of the method: as §2
[12] = Tmax in NMRI mouse at 3 mg/kg, ip; type: ADME, organism-based; set-up: dose 3 mg/kg, route intraperitoneal; conditions: in vivo; summary of the method: as §2
[13] = tested on: Mus musculus; test: Antipsychotic activity in NMRI mouse assessed as increase of MK-801-induced locomotor activity at 1 mg/kg, ip administered 30 mins prior to testing measured for 60 mins; type: functional, organism-based; set-up: dose 1 mg/kg
[14] = molecular target: Voltage-gated inwardly rectifying potassium channel KCNH2 (Homo sapiens, UniProt Q12809); test: Binding affinity to human ERG expressed in HEK293 cells; type: cell-based
[15] = tested on: Mus musculus; test: Antipsychotic activity in ip dosed NMRI mouse assessed as reduction in methamphetamine-induced locomotor activity administered 30 mins prior to testing measured for 60 mins; type: functional
Summary of the method: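 Mice were made hyperactive by methamphetamine pretreatment, then dosed with the compound. Read-out was locomotor hypermotility. Doses ranged from 0.3 to 30 mg/kg.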

[16] = tested on: Mus musculus; test: Antipsychotic activity in ip dosed NMRI mouse assessed as reduction in spontaneous exploratory locomotor activity administered 30 mins prior to testing measured for 60 mins; type: functional
[17] = tested on: Mus musculus; test: Antipsychotic activity in NMRI mouse assessed as reduction in spontaneous exploratory locomotor activity at 30 mg/kg, ip administered 30 mins prior to testing measured for 60 mins; type: functional; conditions: route intraperitoneal
[18] = tested on: Mus musculus; test: Antipsychotic activity in NMRI mouse assessed as reduction in methamphetamine-induced locomotor activity at > 30 mg/kg, ip administered 30 mins prior to testing measured for 60 mins; type: functional; conditions: route intraperitoneal
[19] = tested on: Mus musculus; test: Antipsychotic activity in NMRI mouse assessed as reduction in spontaneous exploratory locomotor activity at 10 mg/kg, ip administered 30 mins prior to testing measured for 60 mins; type: functional; conditions: route intraperitoneal
[20] = tested on: Mus musculus; test: Antipsychotic activity in NMRI mouse assessed as reduction in MK-801-induced locomotor activity at 10 mg/kg, ip administered 30 mins prior to testing measured for 60 mins; type: functional; conditions: route intraperitoneal
[21] = Half life in NMRI mouse at 3 mg/kg, ip; type: ADME, organism-based; set-up: dose 3 mg/kg, route intraperitoneal; conditions: in vivo; summary of the method: as §2
[22] = tested on: Mus musculus; test: Antipsychotic activity in NMRI mouse assessed as reduction in MK-801-induced locomotor activity at 30 mg/kg, ip administered 30 mins prior to testing measured for 60 mins; type: functional; conditions: route intraperitoneal
[23] = tested on: Mus musculus; test: Antipsychotic activity in NMRI mouse assessed as increase of methamphetamine-induced locomotor activity at 0.3 mg/kg, ip administered 30 mins prior to testing measured for 60 mins; type: functional, organism-based; set-up: dose 0.3 mg/kg
[24] = tested on: Mus musculus; test: Antipsychotic activity in NMRI mouse assessed as increase of spontaneous exploratory locomotor activity at 1 mg/kg, ip administered 30 mins prior to testing measured for 60 mins; type: functional

Chain of D(2) dopamine receptor (P61169 whole entry): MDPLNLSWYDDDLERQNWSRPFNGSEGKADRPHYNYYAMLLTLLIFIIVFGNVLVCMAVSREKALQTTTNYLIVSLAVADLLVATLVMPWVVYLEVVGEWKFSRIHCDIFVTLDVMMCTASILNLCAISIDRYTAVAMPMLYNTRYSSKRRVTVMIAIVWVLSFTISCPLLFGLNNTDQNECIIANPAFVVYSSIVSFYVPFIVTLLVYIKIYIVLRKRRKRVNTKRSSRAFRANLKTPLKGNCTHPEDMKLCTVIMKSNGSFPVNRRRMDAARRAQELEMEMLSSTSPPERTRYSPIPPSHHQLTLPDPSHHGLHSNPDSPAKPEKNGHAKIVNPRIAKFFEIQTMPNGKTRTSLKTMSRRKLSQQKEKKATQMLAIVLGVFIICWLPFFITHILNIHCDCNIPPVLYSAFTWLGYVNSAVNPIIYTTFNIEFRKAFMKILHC
Chain of D(1A) dopamine receptor (P18901 whole entry): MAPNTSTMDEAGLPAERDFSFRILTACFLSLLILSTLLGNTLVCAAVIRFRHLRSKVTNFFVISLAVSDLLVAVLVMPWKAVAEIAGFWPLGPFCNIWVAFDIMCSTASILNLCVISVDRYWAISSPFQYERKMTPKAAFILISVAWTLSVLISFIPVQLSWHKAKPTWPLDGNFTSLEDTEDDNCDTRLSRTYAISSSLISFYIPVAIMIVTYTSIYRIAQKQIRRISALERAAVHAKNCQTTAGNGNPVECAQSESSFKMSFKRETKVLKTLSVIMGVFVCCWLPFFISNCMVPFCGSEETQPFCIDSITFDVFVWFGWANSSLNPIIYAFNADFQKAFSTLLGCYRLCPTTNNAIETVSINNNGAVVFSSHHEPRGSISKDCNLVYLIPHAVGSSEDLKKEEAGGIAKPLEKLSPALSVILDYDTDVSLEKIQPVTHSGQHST
Chain of 5-hydroxytryptamine receptor 2A (P14842 whole entry): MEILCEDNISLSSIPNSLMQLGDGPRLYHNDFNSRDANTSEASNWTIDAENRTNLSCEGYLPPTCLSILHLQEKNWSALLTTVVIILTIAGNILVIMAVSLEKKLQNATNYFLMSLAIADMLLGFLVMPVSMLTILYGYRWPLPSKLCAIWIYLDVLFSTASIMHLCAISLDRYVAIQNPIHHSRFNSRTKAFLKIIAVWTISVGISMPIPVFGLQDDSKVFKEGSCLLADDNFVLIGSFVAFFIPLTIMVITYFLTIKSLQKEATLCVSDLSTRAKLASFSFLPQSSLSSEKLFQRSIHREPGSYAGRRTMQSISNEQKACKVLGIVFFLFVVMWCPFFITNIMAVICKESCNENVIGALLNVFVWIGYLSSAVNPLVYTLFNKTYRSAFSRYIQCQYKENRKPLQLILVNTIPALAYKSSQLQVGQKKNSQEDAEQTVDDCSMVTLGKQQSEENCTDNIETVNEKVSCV
Chain of Voltage-gated inwardly rectifying potassium channel KCNH2 (Q12809 whole entry): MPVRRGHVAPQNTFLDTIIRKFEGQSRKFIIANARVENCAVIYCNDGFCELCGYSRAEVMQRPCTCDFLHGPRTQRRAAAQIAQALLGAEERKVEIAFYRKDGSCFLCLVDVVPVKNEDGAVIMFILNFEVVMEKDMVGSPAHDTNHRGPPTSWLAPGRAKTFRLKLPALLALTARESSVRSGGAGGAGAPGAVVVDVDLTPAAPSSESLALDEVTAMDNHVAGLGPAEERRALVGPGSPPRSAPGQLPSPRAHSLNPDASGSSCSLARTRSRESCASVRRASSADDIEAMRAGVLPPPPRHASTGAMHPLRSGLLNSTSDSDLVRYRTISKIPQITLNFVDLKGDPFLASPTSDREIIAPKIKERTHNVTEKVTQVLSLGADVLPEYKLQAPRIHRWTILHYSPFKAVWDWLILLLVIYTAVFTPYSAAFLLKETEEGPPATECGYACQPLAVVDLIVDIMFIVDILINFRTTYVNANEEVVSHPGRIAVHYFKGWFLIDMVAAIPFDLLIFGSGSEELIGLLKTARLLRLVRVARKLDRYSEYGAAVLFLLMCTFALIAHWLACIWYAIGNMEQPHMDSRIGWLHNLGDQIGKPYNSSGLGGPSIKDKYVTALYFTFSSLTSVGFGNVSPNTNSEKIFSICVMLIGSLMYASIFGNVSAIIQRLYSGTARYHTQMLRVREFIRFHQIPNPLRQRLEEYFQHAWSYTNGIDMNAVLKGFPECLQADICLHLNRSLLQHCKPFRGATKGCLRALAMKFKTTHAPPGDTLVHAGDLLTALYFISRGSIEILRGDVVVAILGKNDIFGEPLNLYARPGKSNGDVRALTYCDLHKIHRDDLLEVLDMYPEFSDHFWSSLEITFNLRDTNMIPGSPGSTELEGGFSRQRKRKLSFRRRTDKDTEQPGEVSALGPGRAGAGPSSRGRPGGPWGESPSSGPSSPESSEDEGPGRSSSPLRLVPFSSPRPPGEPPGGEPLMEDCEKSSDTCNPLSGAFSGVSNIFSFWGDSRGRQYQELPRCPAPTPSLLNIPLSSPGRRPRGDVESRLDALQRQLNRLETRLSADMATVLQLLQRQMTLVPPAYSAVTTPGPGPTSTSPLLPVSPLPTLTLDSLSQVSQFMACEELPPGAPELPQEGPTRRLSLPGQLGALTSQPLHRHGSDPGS

Compound	Ki [1]	Ki [2]	Ki [3]	Ki [4]	Ki [5]	AUC(0-t) at 6 h [6]	Activity [7]	Activity [8]	logP [9]	logD [10]	Cmax [11]	Tmax [12]	Ki [14]	further results
Cc1cccc(N2CCN(CCCCCCN3CCN(c4cccc(C)n4)CC3)CC2)c1	68 nM	6 nM	11 nM	33 nM	> 1000 nM	243 ng·h/mL	Active	Active	4.62	2.46	58 ng/mL	120 min		Activity [13]: Active
Cc1cccc(N2CCN(CCCCCCN3CCN(c4cccc(C)c4)CC3)CC2)c1	120 nM	20 nM	48 nM	70 nM	> 1000 nM				5	4.03			2200 nM	
Clc1cccc(N2CCN(CCCCCCN3CCN(c4cccc(Cl)c4)CC3)CC2)c1	504 nM	98 nM	16 nM	11 nM	> 1000 nM				5.35	4.58			300 nM	
c1ccc(N2CCN(CCCCCCN3CCN(c4ccnc5ccccc45)CC3)CC2)cc1	> 1000 nM	34 nM	49 nM	41 nM	> 1000 nM				5.61	3.1			3800 nM	
CN1CCN(C2=Nc3cc(Cl)ccc3Nc3ccccc32)CC1 [CLOZAPINE]							Active	Active						ED50 [15]: 2.5 mg/kg; ED50 [16]: 2.4 mg/kg
Cc1cccc(N2CCN(CCCCNC(=O)c3cc4ccccc4o3)CC2)c1	206 nM			4.5 nM	263 nM	128 ng·h/mL	Active	Active			155 ng/mL	30 min		
c1ccc(N2CCN(CCCCCCN3CCN(c4ccccn4)CC3)CC2)nc1	> 1000 nM	45 nM	16 nM	159 nM	> 1000 nM	84 ng·h/mL	Active	Active	3.39	1.33	26 ng/mL	60 min	> 10000 nM	Activity [17]: 30 mg/kg
c1ccc(N2CCN(CCCCCCN3CCN(c4ccccc4)CC3)CC2)cc1	> 1000 nM	31 nM	3 nM	1 nM	> 1000 nM	198 ng·h/mL	Active	Active	3.83	2.96	71 ng/mL	30 min	8000 nM	Activity [18]: >30 mg/kg; Activity [19]: 10 mg/kg
Cc1cccc(N2CCN(CCCCCCN3CCN(c4ccccc4)CC3)CC2)c1	182 nM	10 nM	19 nM	20 nM	> 1000 nM	147 ng·h/mL	Active	Active	4.45	3.53	41 ng/mL	30 min	3800 nM	Activity [17]: 30 mg/kg
Cc1cccc(N2CCN(CCCCCCN3CCN(c4ccccc4)CC3)CC2)n1	309 nM	25 nM	8 nM	24 nM	> 1000 nM	362 ng·h/mL	Active	Active	3.99	1.89	121 ng/mL	18 min		Activity [20]: 10 mg/kg; Activity [17]: 30 mg/kg; half-life [21]: 150 min
COc1cccc(N2CCN(CCCCCCN3CCN(c4cccc(OC)c4)CC3)CC2)c1	303 nM	28 nM	8 nM	27 nM	> 1000 nM				4.19	3.25			2400 nM	
O=C1CCc2ccc(OCCCCN3CCN(c4cccc(Cl)c4Cl)CC3)cc2N1 [ARIPIPRAZOLE]							Active	Active						ED50 [16]: 2.5 mg/kg
c1ccc(N2CCN(CCCCCCN3CCN(c4ccccn4)CC3)CC2)cc1	> 1000 nM	39 nM	30 nM	34 nM	> 1000 nM	58 ng·h/mL	Active	Active	3.61	2.14	50 ng/mL	60 min	13000 nM	Activity [22]: 30 mg/kg; Activity [19]: 10 mg/kg
Cc1cccc(N2CCN(CCCCCCN3CCN(c4ccccn4)CC3)CC2)c1	150 nM	10 nM	2 nM	44 nM	> 1000 nM		Active	Active	4.23	2.72			8700 nM	Activity [23]: Active; Activity [24]: inactive
O=C(CCCN1CCC(O)(c2ccc(Cl)cc2)CC1)c1ccc(F)cc1 [HALOPERIDOL]							Active	Active						ED50 [16]: 0.08 mg/kg
COc1cccc(N2CCN(CCCCCCN3CCN(c4cccc(Cl)c4)CC3)CC2)c1	92 nM	7 nM	1 nM	4 nM	> 1000 nM				4.7	3.89			1200 nM	
Cc1cccc(N2CCN(CCCCCCN3CCN(c4ccnc5ccccc45)CC3)CC2)c1									6.23	3.67			900 nM	
